How the values were obtained:
[1] = tested on: A549; experiment: In vitro antitumor activity against NSCL A549/ATCC tumor cell lines; format: functional, cell-based, Homo sapiens; conditions: a549
[2] = tested on: A498; experiment: In vitro antitumor activity against renal A498 tumor cell lines; format: functional, cell-based, Homo sapiens; conditions: a498
[3] = tested on: CCRF-CEM; experiment: In vitro antitumor activity against leukemia CCRF-CEM tumor cell lines; format: functional, cell-based, Homo sapiens; conditions: ccrf-cem
[4] = tested on: COLO 205; experiment: In vitro antitumor activity against colon COLO 205 tumor cell lines; format: functional, cell-based, Homo sapiens; conditions: colo 205
[5] = tested on: HCT-15; experiment: In vitro antitumor activity against colon HCT-15 tumor cell lines; format: functional, cell-based, Homo sapiens; conditions: hct-15
[6] = tested on: HCT-116; experiment: In vitro antitumor activity against colon HCT116 tumor cell lines; format: functional, cell-based, Homo sapiens; conditions: hct-116
[7] = species on record: Homo sapiens; experiment: Concentration giving 500 zone units against H116 colon tumor cell lines; format: functional
Procedure, shortened: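 Disk diffusion soft agar colony formation assay on human H116 colon tumor cells. Each sample was applied to a disk as 15 µL, and activity was read as zone units. The value is the sample concentration that gave 500 zone units.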

[8] = tested on: MDA-MB-435; experiment: In vitro antitumor activity against breast MDA-MB-435 tumor cell lines; format: functional, cell-based, Homo sapiens; conditions: mda-mb-435
[9] = tested on: M14; experiment: In vitro antitumor activity against melanoma M14 tumor cell lines; format: functional, cell-based, Homo sapiens; conditions: m14
[10] = tested on: MOLT-4; experiment: In vitro antitumor activity against leukemia MOLT-4 tumor cell lines; format: functional, cell-based, Homo sapiens; conditions: molt-4
[11] = tested on: MCF7; experiment: In vitro antitumor activity against breast MCF-7 tumor cell lines; format: functional, cell-based, Homo sapiens; conditions: mcf7
[12] = tested on: NCI-H522; experiment: In vitro antitumor activity against NSCL NCI-H522 tumor cell lines; format: functional, cell-based, Homo sapiens; conditions: nci-h522
[13] = tested on: NCI-H226; experiment: In vitro antitumor activity against NSCL NCI-H226 tumor cell lines; format: functional, cell-based, Homo sapiens; conditions: nci-h226
[14] = tested on: RXF 393; experiment: In vitro antitumor activity against renal RXF 393 tumor cell lines; format: functional, cell-based, Homo sapiens; conditions: rxf 393
[15] = tested on: SK-MEL-2; experiment: In vitro antitumor activity against melanoma SK-MEL-2 tumor cell lines; format: functional, cell-based, Homo sapiens; conditions: sk-mel-2
[16] = tested on: UACC-62; experiment: In vitro antitumor activity against melanoma UACC-62 tumor cell lines; format: functional, cell-based, Homo sapiens; conditions: uacc-62
[17] = tested on: HL-60; experiment: In vitro antitumor activity against leukemia HL-60(TB) tumor cell lines; format: functional, cell-based, Homo sapiens; conditions: hl-60
[18] = tested on: MDA-N; experiment: In vitro antitumor activity against breast MDA-N tumor cell lines; format: functional, cell-based, Homo sapiens; conditions: mda-n
[19] = tested on: 786-0; experiment: In vitro antitumor activity against renal 786-0 tumor cell lines; format: functional, cell-based, Homo sapiens
[20] = tested on: MC-38; experiment: Selectivity was evaluated against Murine tumor ZC38 colon adenocarcinoma cell lines- ZL1210 lymphocytic leukemia cell lines at a concentration of 0.24 ug/mL; format: functional, cell-based; conditions: Mus musculus
Procedure, shortened: (§1)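 Disk diffusion soft agar colony formation assay; sample applied to disk (15 μL); cytotoxicity read as zone units. Differential = zone difference between a solid tumor line (murine Colon38; human colon H116, lung H125) and leukemia (murine L1210, human CEM) or normal bone marrow CFU-GM (murine/human). Solid tumor selective if differential exceeds 250 units.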

[21] = tested on: MC-38; experiment: Selectivity was evaluated against murine tumor ZC38 colon adenocarcinoma cell lines- ZCFU-GM normal bone marrow cell lines at a concentration of 0.24 ug/mL; format: functional, cell-based; conditions: Mus musculus; procedure, shortened: as §1
[22] = tested on: NCI-H125; experiment: Selectivity was evaluated against human ZH125 lung non small cell carcinoma cell lines-CEM lymphocytic leukemia cell lines at a concentration of 0.24 ug/mL; format: functional, cell-based; procedure, shortened: as §1
[23] = tested on: colon; experiment: Selectivity was evaluated against human ZH116 colon cell lines-CEM lymphocytic leukemia cell lines at a concentration of 0.24 ug/mL; format: functional, cell-based; procedure, shortened: as §1
[24] = species on record: Homo sapiens; experiment: Activity relative to compound 3 (set to 1.0) was evaluated against H116 colon tumor cell lines; format: functional
Procedure, shortened: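 Disk diffusion soft agar colony formation assay on human H116 colon tumor cells, with 15 µL of sample applied to a disk and zone units read. Relative activity = (dilution required for 500 zone units × 100)/(mg/mL), normalised to a reference compound set at 1.0.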

[25] = tested on: L1210; experiment: Selectivity was evaluated murine tumor against ZL1210 lymphocytic leukemia cell lines- ZCFU-GM normal bone marrow cell lines at a concentration of 0.24 ug/mL; format: functional, cell-based; conditions: Mus musculus; procedure, shortened: as §1

Structure (SMILES)	IC50 [1] [nM]	IC50 [2] [nM]	IC50 [3] [nM]	IC50 [4] [nM]	IC50 [5] [nM]	IC50 [6] [nM]	Concentration [7] [µg/mL]	IC50 [8] [nM]	IC50 [9] [nM]	IC50 [10] [nM]	IC50 [11] [nM]	IC50 [12] [nM]	IC50 [13] [nM]	IC50 [14] [nM]	IC50 [15] [nM]	IC50 [16] [nM]	IC50 [17] [nM]	IC50 [18] [nM]	IC50 [19] [nM]	other results
CC1=C[C@H]2OC3C[C@@H](OC(=O)/C=C\C=C\[C@H](O)[C@@H](C)O)[C@](C)([C@@]2(COC(=O)/C=C(\C)CCO)CC1)[C@]31CO1 [TRICHOVERRIN B]	6210	8160	> 10000	4020	> 10000	> 10000	175	5490	7100	> 10000	> 10000	904	6930	> 10000	8910	> 10000	> 10000	> 10000	> 10000	–
CC1=C[C@H]2O[C@@H]3[C@H](O)[C@H]4OC(=O)/C=C\C=C\[C@H]([C@H](C)O)OCC/C(C)=C/C(=O)OC[C@@]2(CC1)[C@]4(C)[C@]31CO1 [RORIDIN L]	> 10000	19	> 10000	13	> 10000	> 10000	1.3	20	24	> 10000	> 10000	21	91	> 10000	24	18	> 10000	21	–	–
CC1=C[C@H]2O[C@@H]3C[C@H]4OC(=O)/C=C\C=C\[C@H]([C@H](C)O)OCC[C@@H](C)[C@H](O)C(=O)OC[C@@]2(CC1)[C@]4(C)[C@]31CO1 [(6'R,13'S) ISORORIDIN A]	> 10000	6	> 10000	8	> 10000	> 10000	0.9	31	10	> 10000	> 10000	95	–	10	> 10000	2	> 10000	8	> 10000	–
CC(=O)OC[C@]12CCC(C)=C[C@H]1O[C@@H]1[C@H](O)[C@@H](OC(C)=O)[C@@]2(C)[C@]12CO2 [ANGUIDIN]	< 1	< 1	< 1	< 1	< 1	< 1	0.24	< 1	< 1	< 1	< 1	< 1	< 1	< 1	< 1	< 1	< 1	< 1	< 1	Selectivity [20]: -150 zone unit; Selectivity [21]: 0 zone unit; Selectivity [22]: 0 zone unit; Selectivity [23]: -100 zone unit; Relative activity [24]: 423; Selectivity [25]: 150 zone unit
CC1=C[C@H]2O[C@@H]3[C@H](O)[C@H]4OC(=O)/C=C\C=C\[C@@H]5O[C@H](C/C(C)=C/C(=O)OC[C@@]2(CC1)[C@]4(C)[C@]31CO1)O[C@H]5C [RORIDIN M]	> 10000	583	> 10000	–	483	75	41	137	75	> 10000	> 10000	26	157	2180	260	409	> 10000	83	> 10000	–
CC1=C[C@H]2O[C@@H]3[C@H](O)[C@H]4OC(=O)/C=C\C=C\[C@H]([C@@H](C)O)OCC/C(C)=C/C(=O)OC[C@@]2(CC1)[C@]4(C)[C@]31CO1	–	9	> 10000	> 10000	> 10000	< 1	0.14	4	< 1	> 10000	> 10000	> 10000	7	57	> 10000	9	10	–	59	–
CC1=C[C@H]2O[C@@H]3[C@H](O)[C@H]4OC(=O)/C=C\C=C\C(=O)OCC/C(C)=C/C(=O)OC[C@@]2(CC1)[C@]4(C)[C@]31CO1 [VERRUCARRIN M]	–	53	> 10000	7	73	–	30	14	8	> 10000	> 10000	< 1	33	84	37	57	> 10000	14	> 10000	–
CC(=O)OC(C)[C@@H](O)/C=C/C=C\C(=O)O[C@@H]1CC2O[C@@H]3C=C(C)CC[C@]3(COC(=O)/C=C(\C)CCO)[C@]1(C)[C@]21CO1 (stereo partly drawn) [13`-ACETYLTRICHOVERRIN B]	9770	2380	> 10000	612	> 10000	> 10000	31	2260	9000	> 10000	> 10000	1210	4870	> 10000	> 10000	9560	> 10000	5080	> 10000	–
CC1=C[C@H]2O[C@@H]3C[C@H]4OC(=O)/C=C\C=C\[C@H]([C@H](C)O)OCC/C(C)=C/C(=O)OC[C@@]2(CC1)[C@]4(C)[C@]31CO1	–	–	–	–	–	–	8.6	–	–	–	–	–	–	–	–	–	–	–	–	–
CC1=C[C@H]2O[C@@H]3C[C@H]4OC(=O)/C=C\C=C\[C@H]([C@@H](C)O)OCC[C@@H](C)[C@H](O)C(=O)OC[C@@]2(CC1)[C@]4(C)[C@]31CO1 [RORIDIN A]	> 10000	316	> 10000	3	> 10000	> 10000	0.78	6	< 1	> 10000	> 10000	< 1	3	2	3	5	> 10000	3	40	–
CC1=C[C@H]2OC3C[C@@H](OC(=O)/C=C\C=C\[C@H](O)[C@H](C)O)[C@](C)([C@@]2(COC(=O)/C=C(\C)CCO)CC1)[C@]31CO1 [TRICHOVERRIN A]	5440	6960	> 10000	1310	> 10000	> 10000	163	2700	7870	> 10000	> 10000	936	8410	> 10000	7540	> 10000	> 10000	7780	> 10000	–
CC1=C[C@H]2O[C@@H]3C[C@H]4OC(=O)/C=C\C=C\C(=O)OCC[C@@H](C)[C@H](O)C(=O)OC[C@@]2(CC1)[C@]4(C)[C@]31CO1 [VERRUCARIN A]	> 10000	3	> 10000	< 1	8100	> 10000	0.78	4	< 1	> 10000	1200	< 1	4	> 10000	8	5	> 10000	82	–	–
